# Rows were chosen to be rich in hits. Some 1.8% of all compounds tested hit in one or more screens of this group.
# M5 ag: human M5 muscarinic receptor agonists, primary screen, CHO-K1 cells, Fluo-8 calcium fluorescence; hit rate 0.19% among 360,000; CHO-K1 hM5 cells; 0% DMSO wells, 100% maximal acetylcholine response; activation, % at 3 µM; Muscarinic acetylcholine receptor M5 (Homo sapiens), P08912;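 active = activation above the run's mean over test compounds plus 3 SD, cut at about 23% in these data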;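 also: signal is peak over basal fluorescence ratio across the kinetic read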
# M4 antag: human M4 muscarinic receptor antagonists, primary screen, CHO cells, Fluo-8 calcium fluorescence | inhibition, % at 3 µM | CHO-hM4 cells, ACh EC80 | hit rate 0.73% among 360,000 | AID 624125, 2012 | Muscarinic acetylcholine receptor M4 (Homo sapiens), P08173;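 active = inhibition above its plate's cutoff, the mean inhibition of sample wells plus 3 SD, cut at about 27% in these data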
# Target sequence (P08173 whole entry, looked up): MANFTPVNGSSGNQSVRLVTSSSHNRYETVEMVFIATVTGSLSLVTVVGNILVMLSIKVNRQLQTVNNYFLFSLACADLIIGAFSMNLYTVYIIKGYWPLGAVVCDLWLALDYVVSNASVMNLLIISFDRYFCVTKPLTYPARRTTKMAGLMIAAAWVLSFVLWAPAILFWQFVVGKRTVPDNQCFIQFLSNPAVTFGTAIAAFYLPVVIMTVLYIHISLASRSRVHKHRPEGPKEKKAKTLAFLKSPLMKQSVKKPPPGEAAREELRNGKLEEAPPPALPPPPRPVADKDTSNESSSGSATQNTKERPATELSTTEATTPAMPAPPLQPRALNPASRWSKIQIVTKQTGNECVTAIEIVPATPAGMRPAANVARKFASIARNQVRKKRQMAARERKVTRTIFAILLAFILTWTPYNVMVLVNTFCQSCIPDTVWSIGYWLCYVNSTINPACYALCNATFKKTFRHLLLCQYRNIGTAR
# M5 PAM: human M5 muscarinic receptor positive allosteric modulators, primary screen, CHO-K1 cells, Fluo-8 calcium fluorescence. Muscarinic acetylcholine receptor M5 (Homo sapiens), P08912. CHO-K1 hM5, ACh EC20 PAM; 0% = ACh EC20, 100% = ACh EC100. activation, % at 3 µM. hit rate 0.3% among 360,000;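 active = activation above the run cutoff, the mean activation of all test compounds plus 3 SD, cut at about 18% in these data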
#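 Probe or stimulus: acetylcholine, EC20 level; Assay system: human M5 receptor in CHO-K1 cells; Schedule: compound preincubation 140 s before EC20 acetylcholine addition; Technique: intracellular calcium via Fluo-8 fluorescence; Dosing: single-point, 3 µM nominal; Read-out basis: percent activation from peak-over-basal fluorescence ratio, scaled EC20-to-EC100 acetylcholine; Repeats: one well per compound, no replicates.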
# M4 ag: human M4 muscarinic receptor agonists, primary screen, CHO-K1 cells, Fluo-8 calcium fluorescence; activation, % at 3 µM; hit rate 0.14% among 360,000; CHO-K1 hM4/Gqi5; vehicle 0%, full acetylcholine response 100%; Muscarinic acetylcholine receptor M4 (Homo sapiens), P08173;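 active = activation above the run mean over all test wells plus 3 SD, cut at about 32% in these data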;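 also: peak over basal fluorescence ratio per well then scaled between controls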
# CHRM4 PAM: human M4 muscarinic receptor positive allosteric modulators, primary screen, CHO-K1 cells, Fluo-8 calcium fluorescence | activation, % at 3 µM | AID 624126, 2012 | CHO-K1 hM4/Gqi5, ACh EC20; 0% = ACh EC20, 100% = maximal ACh | hit rate 0.4% among 360,000;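 active = activation above its plate's cutoff, the mean activation of sample wells plus 3 SD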
# CHRM5 antagonist: human M5 muscarinic receptor antagonists, primary screen, CHO cells, Fluo-8 calcium fluorescence | Muscarinic acetylcholine receptor M5 (Homo sapiens), P08912 | CHO-hM5 cells, ACh EC80 | inhibition, % at 3 µM | hit rate 0.59% among 360,000 | AID 624040, 2012;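 active = inhibition above a per-plate cutoff, the mean of that plate's test compounds plus 3 SD, cut at about 27% in these data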
# A number is an active result; n = inactive; ! = not active in a repeat.
SMILES,M5 ag,M4 antag,M5 PAM,M4 ag,CHRM4 PAM,CHRM5 antagonist
CNC(=O)c1cc2cccc(OC)c2oc1=O,n,n,n,n,n,n
CCc1nc2ccc(C(=O)Nc3cccc(OCC(=O)N(C)C)c3)cn2c1N(C)Cc1ccc(OC)cc1,n,n,n,n,n,n
O=S(=O)(c1ccc(Cl)cc1)N1CCCC1c1nc2ccccc2s1 (stereo unspecified),n,n,n,n,n,n
CC(C(=O)NC1CCCC1)N1CCN(Cc2ccccc2)CC1 (stereo unspecified),n,n,n,n,n,n
O=[N+]([O-])c1c(NCCCO)cc(Sc2nc3ccccc3s2)c2nonc12,n,75,n,n,n,32
CC1=C/C(=C\C=C(C#N)C#N)N(C)c2ccccc21,43,n,n,n,n,n
Cc1c(C(=O)NCc2ccc(C(F)(F)F)cc2)sc(=O)n1Cc1cccc(F)c1,50,30,n,54,n,32
COc1cccc(C(C(=O)NCc2ccccc2)N2CCN(c3cccc(C)c3C)CC2)c1OC (stereo unspecified),n,n,n,n,n,n
O=[N+]([O-])c1ccc2c(c1)C(N1CCN(CCO)CC1)Cc1ccc(F)cc1S2 (stereo unspecified),n,n,n,n,n,n
COc1ccc(S(=O)(=O)N(CC(=O)NC2CC2)Cc2ccccc2)cc1,n,n,n,n,n,n
CCCCN(C(=O)CNC(=O)c1ccco1)C(C(=O)NC1CCCCC1)c1cccnc1 (stereo unspecified),n,n,n,n,n,n
CCN(CC)CCCNc1nc2cc(OC)c(OC)cc2c2nc(-c3ccccc3)nn12,n,n,n,n,17,n
COc1ccc(C[C@@H]2CN3C(=NC[C@@H]3C)N2CCNC(=O)c2ccc(C)c(Br)c2)cc1,n,n,n,n,n,n
CCOc1ccc(S(=O)(=O)Nc2nc3ccccc3nc2-n2ccc(=NC(=O)c3ccccc3C)cc2)cc1,30,n,n,n,n,40
CCCOC(=O)c1ccc(Oc2coc3c(CN(CC)CC)c(O)ccc3c2=O)cc1,n,93,n,n,n,n
CCC(=O)N1CCN(c2ccccc2NC(=O)COc2cc(C)ccc2C(C)C)CC1,n,n,n,n,n,27
CCOc1ccc(/C=C2/SC(=S)N(C(C(=O)O)c3ccccc3)C2=O)cc1OCC (stereo unspecified),n,n,n,n,n,n
CC(=O)N1c2ccccc2Oc2cc3ccccc3cc21,n,n,n,n,n,n
O=C1CCCN1C1CCN(Cc2ccccc2)S(=O)(=O)N1 (stereo unspecified),n,n,n,n,n,n
COc1ccccc1NS(=O)(=O)c1cccc(C(=O)N/N=C/c2ccc(NC(C)=O)cc2)c1,n,n,n,n,n,n
CC(C)NC(=O)C1(C)CN(S(C)(=O)=O)CC(=O)N1Cc1cccc(F)c1 (stereo unspecified),n,n,n,n,n,n
CCN(CC)CCC#CC(O)(c1ccccc1)C1CCCCC1 (stereo unspecified),n,94,n,n,n,98
CC[n+]1c(/C=C2\Sc3ccccc3N2C)ccc2cccc(C)c21,n,n,n,n,n,38.3
Cc1ccc(S(=O)(=O)C=CS(=O)(=O)c2ccc(C)cc2)cc1,n,32,n,n,n,n
O=C(Nc1nc2ccccc2n1CCN1CCOCC1)c1ccc(COc2ccccc2Br)o1,n,43,n,n,n,n
SMILES,M5 ag,M4 antag,M5 PAM,M4 ag,CHRM4 PAM,CHRM5 antagonist
COc1ccc(-n2nc(C(=O)NCC(=O)Nc3cc(OC)c(OC)c(OC)c3)c3ccccc3c2=O)cc1OC,n,27,n,n,n,n
Cc1nc2c(C)cccn2c1/C(O)=C1\C(=O)C(=O)N(CCN(C)C)C1c1ccco1 (stereo unspecified),n,n,21,n,n,n
CC(C)(C)OC(=O)N1CCC(Cc2cc(-c3cccnc3)no2)(C(=O)O)CC1,n,n,n,n,n,n
S=C(NCc1ccc(Cl)cc1)NC1CCN(Cc2ccccc2)CC1,n,27.4,n,45.1,n,n
C[C@@H]1CC[C@H](O)/C=C/C(=O)O[C@H](C)CC[C@H](O)/C=C/C(=O)O1,36.9,n,n,n,n,n
Cc1cc(SCC(=O)NCC2CCCO2)nc2ccccc12 (stereo unspecified),23,n,n,n,n,n
NC(=O)CC[C@@H]1NC(=O)[C@H](CO)NC(=O)c2cc([N+](=O)[O-])cc(I)c2OCC[C@@H](C(N)=O)NC1=O,n,n,n,n,n,n
Cc1ccc(C(=O)OCC(=O)c2ccc(Br)cc2)cc1S(=O)(=O)N1CCOCC1,n,n,n,n,n,n
C[N+]12CCC(CC1)C(OC(=O)C(O)(c1ccccc1)c1ccccc1)C2 (stereo unspecified),n,100,n,n,n,99
CN(C)c1c(F)cc(C(=O)NCc2ccccc2)cc1F,n,n,n,n,n,n
CC(c1ccccc1)N(C)C(=O)CSc1nnc(C2CC2)n1C1CC1 (stereo unspecified),n,n,n,n,n,n
COc1ccc(-n2c(SCC(N)=O)nc3sc4c(c3c2=O)CCC4)cc1,n,n,n,n,n,n
O=C(CN1CCN(CCOCCO)CC1)N1c2ccccc2Sc2ccc(Cl)cc21,n,34,n,n,n,n
COc1ccccc1Cn1c(=O)[nH]c2cccnc21,n,n,41.1,n,n,n
C[N+]1(CC(=O)OCCCc2ccccc2)CCCCC1,n,n,n,n,n,n
CCC(C)(C)NS(=O)(=O)c1cc(CN2C(=O)c3cccnc3C2=O)ccc1OC,n,n,n,n,n,n
FC(F)(F)c1cccc(NC(=S)NC(c2ccccc2)c2ccccc2)c1,n,n,n,n,n,27
Cc1cccc(C(=O)O/N=C(\N)c2cccc([N+](=O)[O-])c2)c1,n,n,n,n,n,n
CC(=O)N1CCC(C(=O)Nc2cc(S(=O)(=O)N3CCCCC3)ccc2C)CC1,n,n,n,n,n,n
COc1ccc(-c2nc3c(Br)c(N)c(Br)cc3o2)cc1,n,27,n,n,29,n
CC1CCN(CC(=O)Nc2ccccc2-c2ccccc2)CC1,n,27,n,n,n,n
COc1ccc(CN(C)C(=O)c2ccc(OCC(=O)Nc3cccc(C(F)(F)F)c3)c(OC)c2)cc1,n,31,n,n,n,n
Cc1cc(C)n(-c2nc(NC(C)(C)C)nc(NC(C)(C)C)n2)n1,n,n,n,n,n,n

# Screening data: PubChem, The Scripps Research Institute Molecular Screening Center
